Reference: paper PMC8796305 (ACS Central Science, 2022)

Test: Human plasma stability assay
Type: in vitro ADME
Conditions: 37 °C
In short: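 Lyophilised human plasma reconstituted in sterile water, stored in aliquots at −80 °C, and thawed at room temperature (three aliquots per compound). Each aliquot spiked with test compound from a 2 mM DMSO stock; Angiotensin I as positive control. Incubated at 37 °C. Samples taken at […], quenched with water/acetonitrile, centrifuged (17 000g, 4 °C, 1 h), and supernatants concentrated.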

Angiotensin I (DRVYIHPFHL; Angiotensin-1; UniProt P01019 25-34, looked up)
Time to complete degradation in human plasma: ≤ 4 h
